In ChEMBL document CHEMBL1126990, “Design and synthesis of 18F-labeled neurotoxic analogs of MPTP” (J Med Chem, 1993):

What was measured:
Assay type in all cases: ADME
Rattus norvegicus [1] = species on record: Rattus norvegicus; assay: Maximal rate (Vmax) for oxidation by rat liver MAO
In short: (§1)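 Rat liver MAO (crude P2 mitochondrial fraction from adult male Wistar rats, in pH 7.4 phosphate buffer) incubated with substrate at 30 μM to 5 mM; colorimetric detection of H2O2 formed. Blanks contained 0.1 mM pargyline. Vmax and Km from linear regression of Lineweaver-Burk plots; means ± SE of n separate experiments; ANOVA with post-hoc Scheffe test.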

MAO = assay: Michaelis-Menten constant (Km) for oxidation by rat liver MAO; in short: as §1
[2] = Ratio between Vmax and Km; in short: as §1
Rattus norvegicus [3] = species on record: Rattus norvegicus; assay: Maximal rate (Vmax) for oxidation by rat liver MAO (results are means of number of separate experiments, n=5); in short: as §1
[4] = separate experiments, n=5); in short: as §1

| SMILES | Vmax (Rattus norvegicus [1]) | Km (MAO) | Ratio [2] | Vmax (Rattus norvegicus [3]) | Km [4] |
| --- | --- | --- | --- | --- | --- |
| CN1CC=C(c2ccccc2CO)CC1 | 273 nM hr-1 (mg of protein)-1 | 370 µM | 0.74 | – | – |
| CN1CC=C(c2ccccc2)CC1 | – | – | 2.42 | 218 nM hr-1 (mg of protein)-1 | 90 µM |
